Hits are enriched below; roughly 3.2% of the tested compounds scored in any of these assays.
Cneo AK release = Cryptococcus neoformans lysis via adenylate kinase release | C. neoformans lysis, adenylate kinase release luminescence, 4 h; normalised: neutral wells 0, clomiphene wells 100 | lysis activity, % at 15 µM | 360,000 tested, 0.2% active | AID 651654;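 active = mean lysis activity across replicates of at least 80%, whatever share of replicates individually reach that level; inactive = mean lysis activity below 80%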
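Schedule: static 4 h at 37 °C with compound, 1 h detection; system: C. neoformans cells; benchmarks: Clomiphene as positive control; buffer or medium: fresh YPD medium; measure: luminescence rise reflecting yeast cell lysis; measured by: luminescent adenylate kinase detection reagent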
DENV2 CPE = protects cells from dengue virus 2 cytopathic effect | DENV2-infected cells, cytopathic effect rescue, plate reader | CPE inhibition, % at 9.99 µM | 350,000 tested, 1.7% active | AID 651640; in the data active = CPE inhibition above about 20%, passing the limit was not always enough; tested in BHK-21 cells;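 also: 0% = median of neutral control wells and 100% = median of positive control wells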
rRNA inh HTS = inhibits bacterial ribosomal RNA function over humanized ribosomes. E. coli WT GFP vs humanized-ribosome RFP mutants, fluorescence, 24 h; active compounds read low; DMSO median 0, no signal -100. GFP signal change (wild-type ribosome), % (concentration not given with the values). 350,000 tested, 1.6% active;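 active = significant combined selectivity score with lowered wild-type GFP, culture density cut under 30%, mutant RFP and density less affected; inactive = any of these conditions unmet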
PfHsp90 yeast 2 = growth inhibition of yeast expressing Plasmodium Hsp90; S. cerevisiae expressing PfHsp90, BacTiter-Glo ATP, 48 h; yeast lacking PDR1 and PDR3 efflux regulators; 310,000 tested, 0.32% active; AID 504621; inhibition, % at 9.4 µM;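 active = every replicate shows inhibition above about 80%, whatever the replicate mean, limit read from the data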;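 also: 0% = DMSO neutral controls and 100% = 20 µM radicicol positive controls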
S100A4 MyoIIA = blocks human S100A4 binding to myosin IIA peptide | P26447 | S100A4/TAMRA-MyoIIA peptide fluorescence polarization | inhibition, % at 10.7 µM | 360,000 tested, 0.14% active | AID 652163;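 active = mean inhibition of at least 70% across replicates, with every replicate also reaching that level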
Target sequence (P26447 whole entry, looked up): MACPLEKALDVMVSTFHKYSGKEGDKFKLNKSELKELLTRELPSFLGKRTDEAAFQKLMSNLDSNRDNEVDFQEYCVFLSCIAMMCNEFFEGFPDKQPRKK
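Material: S100A4 monomer (human). Medium: Calcium-containing HEPES buffer, pH 7.2. Probe or stimulus: labelled myosin peptide probe, 5 nM. Compound dosing: one concentration per compound. Timing: polarization read 5 min after assay mix addition, stable 5–60 min. Benchmarks: DMSO as neutral control, TFP as positive control.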
MLL AF4-AF9 inh = blocks AF4 peptide binding to human AF9; P42568; AlphaScreen, biotin-AF4 peptide binding to FLAG-AF9; inhibition, % at 10 µM; 350,000 tested, 0.47% active; AID 651704;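 active = every replicate reaching a set inhibition limit, whatever the replicate mean, cut at about 25% in these data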;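 also: 0% = plate neutral control median and 100% = total signal loss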
Target sequence (P42568 whole entry, looked up): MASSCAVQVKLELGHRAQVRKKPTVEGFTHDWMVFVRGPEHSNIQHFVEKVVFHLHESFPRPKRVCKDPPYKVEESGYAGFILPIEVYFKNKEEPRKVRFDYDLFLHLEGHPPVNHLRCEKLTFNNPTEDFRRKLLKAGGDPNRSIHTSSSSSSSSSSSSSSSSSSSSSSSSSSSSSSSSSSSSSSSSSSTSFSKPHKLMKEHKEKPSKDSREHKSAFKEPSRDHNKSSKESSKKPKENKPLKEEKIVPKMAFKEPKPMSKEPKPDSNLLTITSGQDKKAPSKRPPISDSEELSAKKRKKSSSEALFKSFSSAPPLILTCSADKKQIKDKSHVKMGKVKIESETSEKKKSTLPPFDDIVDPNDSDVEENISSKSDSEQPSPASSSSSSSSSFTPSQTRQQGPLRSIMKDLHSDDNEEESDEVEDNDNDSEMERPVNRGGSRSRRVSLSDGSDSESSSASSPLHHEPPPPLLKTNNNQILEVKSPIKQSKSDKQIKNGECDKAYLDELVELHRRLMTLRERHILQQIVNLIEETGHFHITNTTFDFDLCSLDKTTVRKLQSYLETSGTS
* hit, by the source's call; . = no result given.

SMILES | Cneo AK release | DENV2 CPE | rRNA inh HTS | PfHsp90 yeast 2 | S100A4 MyoIIA | MLL AF4-AF9 inh
CO[C@H](CN(C)C(=O)c1cnccn1)[C@H](C)CN([C@H](C)CO)S(=O)(=O)c1ccc(C)cc1 | 11 | 2 | 2 | . | 7 | 0
C[C@H](CO)N1C[C@H](C)[C@H](CN(C)C(=O)Nc2cccc3ccccc23)Oc2ncc(/C=C/c3ccccc3)cc2C1=O | 11 | -6 | -5 | . | 2 | 7
CC(C)(C)OC(=O)C[C@@H]1C/C=C\C[C@H](CC(=O)NCCO)C(=O)N2CCC[C@H]2COC1=O | -2 | 83* | 7 | 10 | 4 | .
CCOc1ccccc1/C=N/N1CCN(Cc2ccccc2)CC1 | 2 | 15 | 6 | 16 | -3 | 28*
C[C@@H]1CN([C@@H](C)CO)C(=O)Cc2cc(NS(=O)(=O)c3cccs3)ccc2O[C@@H]1CN(C)Cc1ccc(Cl)c(Cl)c1 | -2 | -3 | -1 | . | 4 | -1
Cc1cc(N2CCN(C(=O)c3ccco3)CC2)n2ncnc2n1 | . | . | . | -16 | . | .
COCC#Cc1ccc2c(c1)O[C@@H](CN(C)CC1CC1)[C@@H](C)CN([C@@H](C)CO)S2(=O)=O | -12 | -8 | 8 | . | 2 | 0
CC(C)C[C@H]1CN([C@@H](Cc2ccc(O)cc2)CN2CCC[C@H]2CN2C(=O)C(=O)NC[C@@H]2Cc2ccc(O)cc2)C(=O)C(=O)N1CCc1ccccc1 | . | -1 | -28* | . | -4 | 0
COc1ccccc1NC(=O)N1CCCCN2[C@H](CO)[C@H](c3ccc(C#Cc4ccccc4)cc3)[C@@H]2C1 | 2 | 25* | 6 | . | -3 | -4
Cc1cccc2sc(N(CCCN(C)C)C(=O)c3sc4ccccc4c3Cl)nc12 | 8 | . | . | 6 | . | .
CN(C)c1ccc(Nc2ncnc3ccc(Br)cc23)cc1 | -2 | -8 | -15 | -7 | -7 | 26*
CNC[C@@H]1OCCCC[C@H](C)Oc2ccc(NS(=O)(=O)c3cccs3)cc2C(=O)N([C@@H](C)CO)C[C@@H]1C | -4 | 3 | 2 | . | -2 | -6
CC(C)NC(=O)N1[C@@H](CO)[C@@H](c2ccccc2)C12CN(C(=O)Cc1ccccc1)C2 | . | -7 | 3 | . | 7 | -22
CC=Cc1ccc2n(c1=O)C[C@@H]1[C@@H](CO)[C@H](C(=O)NC3Cc4ccccc4C3)[C@H]2N1C(C)=O (mixture of isomers) | 4 | 31* | -1 | . | 6 | -4
O=[N+]([O-])c1cccc(C=Nc2cc3c(cc2Br)OCCO3)c1 | . | 44* | 5 | 8 | -13 | 0
CCOc1ccc(CN(C)CC(=O)Nc2cccc3ccccc23)cc1OC | -1 | 12 | -24* | -4 | -1 | -3
O=C(/C=C/c1ccccn1)c1ccc(Br)cc1O | . | 5 | -14 | -100 | -2 | 2
O=C(Nc1ccccc1)Nc1sccc1-c1nc2ccccc2s1 | 0 | -10 | -21* | 6 | -9 | -2
C[C@H]1CN([C@@H](C)CO)C(=O)c2cccc(NC(=O)C3CC3)c2O[C@@H]1CN(C)Cc1ccc2c(c1)OCO2 | -2 | -5 | -3 | . | 122* | -1
COc1ccccc1NC(=O)N[C@H]1CC[C@H](CCNC(=O)c2ccc3c(c2)OCO3)O[C@@H]1CO | 12 | 12 | -3 | . | 3 | -2
C[C@H](CO)N1C[C@H](C)[C@H](CN(C)S(=O)(=O)c2ccc(Cl)cc2)OCCCC[C@H](C)Oc2ccc(NC(=O)CCCN(C)C)cc2C1=O | 0 | 21* | -12 | . | -15 | 14
CC(C)NC(=O)Nc1cccc2c1O[C@H](CN(C)C(=O)NC(C)C)[C@H](C)CN([C@@H](C)CO)C2=O | -3 | 14 | -2 | . | 10 | -1
COc1ccc(S(=O)(=O)N(C)C[C@@H]2Oc3ccc(NC(=O)C4CCCCC4)cc3CC(=O)N([C@@H](C)CO)C[C@@H]2C)cc1 | 3 | 28* | -1 | . | 6 | 0
O=S(=O)(c1ccc(F)cc1)N1CC[C@@H]2[C@H]1c1cc(-c3ccc(F)cc3)ccc1N[C@@H]2CO | -18 | 86* | -10 | . | . | .
CCCOc1ccc(C(=O)Nc2ccc(S(=O)(=O)N3C[C@@H]4C[C@@H](C3)c3cccc(=O)n3C4)cc2)cc1 | 0 | 31* | 1 | 3 | -4 | .
SMILES | Cneo AK release | DENV2 CPE | rRNA inh HTS | PfHsp90 yeast 2 | S100A4 MyoIIA | MLL AF4-AF9 inh
CCCNC(=O)C[C@@H]1CC[C@@H]2[C@@H](COc3ccc(NC(=O)c4cscn4)cc3C(=O)N2C)O1 | . | . | 0 | . | -15 | -3
N#Cc1ccc(-c2ccc3c(c2)[C@H]2[C@H](CCN2C(=O)Cc2ccccc2)[C@@H](CO)N3)cc1 | 95* | -19 | -48 | . | 5 | -1
COc1cccc(NC(=O)N(C)C[C@@H]2OCc3cnnn3CCCC(=O)N([C@@H](C)CO)C[C@@H]2C)c1 | 50 | 79* | 2 | . | -3 | 0
CO[C@H]1CN(C)C(=O)c2cc(NS(=O)(=O)c3ccc(Cl)cc3)ccc2OC[C@H](C)NC[C@@H]1C | 0 | -3 | 1 | . | -3 | -3
O=C(Nc1ccc2oc(Cc3ccc(Cl)cc3)nc2c1)c1cccnc1 | 0 | . | -14 | -17 | -1 | .
O=C(C[C@@H]1CC[C@@H]2[C@H](COC[C@H](O)CN2Cc2ccc(Oc3ccccc3)cc2)O1)N1CCCCC1 | 1 | -7 | -57 | . | -2 | 1
CCOC(=O)c1cc([N+](=O)[O-])cc([N+](=O)[O-])c1Sc1ncnc2nc[nH]c12 | . | -5 | 10 | 107* | -4 | -5
O=C(C[C@@H]1C[C@H]2c3cc(NC(=O)NC4CCCCC4)ccc3O[C@H]2[C@@H](CO)O1)NC1CCCCC1 | . | -4 | -1 | . | -6 | -3
CN(C)CCCN(C(=O)c1cc(Cl)sc1Cl)c1nc2cc3c(cc2s1)OCO3 | 35 | 1 | -19 | -10 | -3 | 28*
COc1cc(C=c2c3ccccc3n3c2cc(-c2ccccc2)[n+]3C)cc(OC)c1OC | . | 7 | -34 | -12 | -72 | 29*

Source: PubChem BioAssay (Broad Institute)
